Results on three compounds are retold here after ChEMBL document CHEMBL4732238, “Synthesis, biological evaluation, and structure-activity relationships of new tubulin polymerization inhibitors based on 5-amino-1,2,4-triazole scaffold” (Bioorg Med Chem Lett, 2021).

Test [1] deals with HeLa. In words: Cell cycle arrest in human HeLa cells assessed as accumulation at G1/G0 phase at 10 uM measured after 48 hrs by propidium iodide staining based flow cytometry (reference value: 54.82 %). Type of test: functional. Background: A flow cytometer gives signals particle by particle.
Test [2] has as its system HeLa. In words: Cell cycle arrest in human HeLa cells assessed as accumulation at S phase at 10 uM measured after 48 hrs by propidium iodide staining based flow cytometry (reference value: 30.73 %). Format: functional.
For test [3], the system named is MCF7. In words: Antiproliferative activity against human MCF7 cells assessed as cell growth inhibition at 100 uM by MTT assay relative to control. Format: functional. The settings on record: read-out: GI. The method in brief:
(§1)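 Five human lines (MCF-7, HeLa, A549, PC-3, Panc-1) exposed to a single 100 μM concentration. Viability read by MTT. Results expressed as […] versus untreated control cells.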

In test [4] the test system is HeLa. In words: Antiproliferative activity against human HeLa cells assessed as cell growth inhibition at 100 uM by MTT assay relative to control. Format: functional. The settings on record: read-out: GI. The method in brief: as §1
A further test concerns A549. In words: Antiproliferative activity against human A549 cells assessed as cell growth inhibition at 100 uM by MTT assay relative to control. Type of test: functional. Particulars: read-out: GI. The gist of the method: as §1
In general terms: Formazan colour is commonly taken as a measure of viable cells.

Another test has as its system PC-3. In words: Antiproliferative activity against human PC-3 cells assessed as cell growth inhibition at 100 uM by MTT assay relative to control. Format: functional. Particulars: read-out: GI. The method in brief:
as §1

The test system of test [5] is PANC-1. In words: Antiproliferative activity against human PANC-1 cells assessed as cell growth inhibition at 100 uM by MTT assay relative to control. Format: functional. Particulars: read-out: GI. The gist of the method:
as §1

In test [6] the test system is MCF7. The test is described as follows: Antiproliferative activity against human MCF7 cells assessed as cell growth inhibition by MTT assay. Format: functional, cell-based. The gist of the method: (§2)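 MTT antiproliferation readout. […] Mean ± SD from three independent experiments.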
The test system of test [7] is HeLa. The test is described as follows: Antiproliferative activity against human HeLa cells assessed as cell growth inhibition by MTT assay. Format: functional, cell-based. The gist of the method:
as §2

In test [8] the test system is PANC-1. In words: Antiproliferative activity against human PANC-1 cells assessed as cell growth inhibition by MTT assay. Format: functional, cell-based. The method in brief: as §2
Another test concerns K562. In words: Antiproliferative activity against human K562 cells assessed as cell growth inhibition by MTT assay. Type of test: functional, cell-based.
For test [9], the system named is HeLa. The test is described as follows: Cell cycle arrest in human HeLa cells assessed as accumulation at G2/M phase at 10 uM measured after 48 hrs by propidium iodide staining based flow cytometry (reference value: 14.45 %). Format: functional.
Test [10] relates to HeLa. The test is described as follows: Cell cycle arrest in human HeLa cells assessed as accumulation at G1/G0 phase at 20 uM measured after 48 hrs by propidium iodide staining based flow cytometry (reference value: 54.82 %). Format: functional.
Test [11] has as its system HeLa. The test is described as follows: Cell cycle arrest in human HeLa cells assessed as accumulation at S phase at 20 uM measured after 48 hrs by propidium iodide staining based flow cytometry (reference value: 30.73 %). Type of test: functional.
The subject of test [12] is HeLa. The test is described as follows: Cell cycle arrest in human HeLa cells assessed as accumulation at G2/M phase at 20 uM measured after 48 hrs by propidium iodide staining based flow cytometry (reference value: 14.45 %). Format: functional.
Test [13] has as its system HeLa. In words: Cell cycle arrest in human HeLa cells assessed as accumulation at G1/G0 phase at 40 uM measured after 48 hrs by propidium iodide staining based flow cytometry (reference value: 54.82 %). Format: functional.
The test system of test [14] is HeLa. In words: Cell cycle arrest in human HeLa cells assessed as accumulation at S phase at 40 uM measured after 48 hrs by propidium iodide staining based flow cytometry (reference value: 30.73 %). Type of test: functional.
Test [15] concerns HeLa. The test is described as follows: Cell cycle arrest in human HeLa cells assessed as accumulation at G2/M phase at 40 uM measured after 48 hrs by propidium iodide staining based flow cytometry (reference value: 14.45 %). Type of test: functional.
The target of a further test is Tubulin (Homo sapiens) (UniProt P68371+Q9H4B7+P0DPH7+P68366+Q13509+Q71U36+P04350+Q3ZCM7+P07437+P68363+Q9BQE3+Q6PEY2+Q13885+Q9BVA1+Q9BUF5). In words: Inhibition of tubulin (unknown origin) polymerization at 10 uM measured every 1 min over 20 mins by fluorescence assay relative to control. Type of test: protein-complex assay. The gist of the method: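 Tubulin in reaction buffer incubated at 37 °C with test agent at final 10 μM; control 1% DMSO. Polymerization followed at 340 nm, read every minute over 20 min. Run three times.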

Another test has as its target Tubulin. In words: Inhibition of tubulin (unknown origin) polymerization measured every 1 min over 20 mins by fluorescence assay. Format: protein-complex assay, Homo sapiens. The method in brief:
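Tubulin polymerization at 37 °C in reaction buffer, followed at 340 nm each minute over 20 min; 1% DMSO control. IC50 given as mean of three independent experiments done in quadruplicate.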

Usually IC50 stands for the midpoint of a concentration-inhibition curve. A word on the inhibition: it is the relative decrease from the control value, in per cent. A low value points to a response near the control.

For `COc1cc(-c2nc(N)n(CC(=O)Nc3ccc(C(C)(C)C)cc3)n2)cc(OC)c1OC`, the Activity stood at 54.33% in the test with HeLa [1]; 30.96% in the test with HeLa [2]; 14.7% in the test on HeLa [9]; 56.06% in the test on HeLa [10]; 28.35% with HeLa [11]; 15.59% with HeLa [12]. Besides, the Activity in the test on HeLa [13] is on record as 52.66%; in the test on HeLa [14], 18.6%; with HeLa [15], 28.74%. Also, the inhibition of growth at 100 µM in the test with MCF7 [3] stood at 93%; with HeLa [4], 95%; in the test with A549, 93%; with PC-3, 70%; in the test with PANC-1 [5], 93%. Also, the IC50 in the test with MCF7 [6] was determined as 35.6 µM; in the test on HeLa [7] it was 18.9 µM; in the test on PANC-1 [8] it was 35.1 µM; in the test on K562, 9.23 µM. The compound also had an inhibition at Tubulin (Homo sapiens) of 48%.
Consider `COc1cc(-c2nc(N)n(Cc3ccc(C)cc3)n2)cc(OC)c1OC`, for which the inhibition of growth at 100 µM was 55% in the test with MCF7 [3]; 76% with HeLa [4]; 34% with A549; 39% in the test on PC-3; 53% in the test on PANC-1 [5]. In addition, the IC50 in the test on MCF7 [6] was determined as 73.8 µM; in the test with HeLa [7], 46.9 µM; in the test with PANC-1 [8], 61.5 µM; in the test with K562 it was 17.1 µM. In addition, the inhibition at Tubulin (Homo sapiens) was determined as 25%.
Consider `COc1ccc(C(=O)Cn2nc(-c3cc(OC)c(OC)c(OC)c3)nc2N)cc1`, for which the inhibition of growth at 100 µM with MCF7 [3] worked out at 73%; in the test on HeLa [4], 76%; in the test with A549, 21%; in the test with PC-3, 31%; with PANC-1 [5], 57%. In addition, the half-maximal inhibitory concentration (IC50) stood at 40.6 µM with MCF7 [6]; 52.2 µM in the test on HeLa [7]; 59.8 µM in the test with PANC-1 [8]; 66 µM in the test with K562; 9.4 µM against Tubulin. Besides, at Tubulin (Homo sapiens), the inhibition was 52%.
